# Assay results taken from ChEMBL document CHEMBL1134388, “Nonpeptide cholecystokinin-2 receptor agonists” (J Med Chem, 2001).
# Calls of active or inactive are those of the source. The calls are words filed in the database; no cut-off is given here.
# Legend:
# Mus musculus [1] = species on record: Mus musculus; assay: Charecterization of agonist response of ligand in mouse stomach bioassay measured as affinity of L-365260; type: functional
# Mus musculus [2] = species on record: Mus musculus; assay: Charecterization of agonist response of ligand in mouse stomach bioassay; type: functional
# [3] = molecular target: T1, Gastrin/cholecystokinin type B receptor (Rattus norvegicus) (UniProt P30553); assay: Antagonistic activity against CCK2 receptor in rat stomach; type: functional, tissue-based
# T1 sequence (whole entry): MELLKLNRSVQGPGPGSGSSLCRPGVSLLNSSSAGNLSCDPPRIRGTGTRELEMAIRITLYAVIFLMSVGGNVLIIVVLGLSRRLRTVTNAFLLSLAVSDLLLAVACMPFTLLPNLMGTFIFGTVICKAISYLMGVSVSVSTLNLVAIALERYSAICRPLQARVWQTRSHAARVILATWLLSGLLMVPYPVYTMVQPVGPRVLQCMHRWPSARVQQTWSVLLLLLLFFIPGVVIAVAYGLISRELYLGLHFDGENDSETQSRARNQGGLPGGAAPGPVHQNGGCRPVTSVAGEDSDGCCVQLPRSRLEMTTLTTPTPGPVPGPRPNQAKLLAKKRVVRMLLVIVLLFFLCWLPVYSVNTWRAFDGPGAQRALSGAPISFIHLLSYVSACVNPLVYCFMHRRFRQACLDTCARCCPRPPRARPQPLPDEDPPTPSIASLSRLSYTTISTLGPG
# [4] = molecular target: T2, Gastrin/cholecystokinin type B receptor (Mus musculus) (UniProt P56481); assay: Antagonistic activity against CCK2 receptor in mouse cortex assay using [125 I]-BH-CCK-8S; type: functional, tissue-based
# T2 sequence (whole entry): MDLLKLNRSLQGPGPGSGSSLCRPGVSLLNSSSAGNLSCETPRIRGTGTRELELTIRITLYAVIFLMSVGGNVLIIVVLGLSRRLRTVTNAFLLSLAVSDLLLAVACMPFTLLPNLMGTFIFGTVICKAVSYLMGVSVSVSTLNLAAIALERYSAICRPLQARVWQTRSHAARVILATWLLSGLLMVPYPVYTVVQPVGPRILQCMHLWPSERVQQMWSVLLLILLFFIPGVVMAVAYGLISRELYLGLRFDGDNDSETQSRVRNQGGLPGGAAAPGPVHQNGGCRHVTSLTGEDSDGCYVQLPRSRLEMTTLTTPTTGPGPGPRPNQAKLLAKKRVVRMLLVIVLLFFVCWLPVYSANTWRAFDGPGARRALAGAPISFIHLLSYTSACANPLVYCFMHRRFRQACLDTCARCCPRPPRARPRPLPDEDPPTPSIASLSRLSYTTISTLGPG
# Method in brief: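 Radioligand competition binding to CCK2 sites in mouse cerebral cortex homogenates against 20 pM [125I]BH-CCK-8S; pKB reported as mean ± SEM from at least three separate experiments.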
# Mus musculus [5] = species on record: Mus musculus; assay: Effect on acid secretion was determined in isolated,lumen-perfused immature mouse stomach; No acid secretion; type: functional
# Method in brief: (§1)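 Isolated, lumen-perfused mouse stomach; compound applied alone and acid secretion observed, scored as present or absent. Tested as bis(N-methyl-D-glucamine) salts.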
# Mus musculus [6] = species on record: Mus musculus; assay: Effect on acid secretion was determined in isolated,lumen-perfused immature mouse stomach; Acid secretion; type: functional; method in brief: as §1
pKB [3],pKB [4],Compound,pKB (Mus musculus [1]),pA50 (Mus musculus [2]),Acid secretion (Mus musculus [5]),Acid secretion (Mus musculus [6]),Kb (Mus musculus [1]; read-out: pA2 (converted))
8.72,8.74,CC(=O)n1ccc2cc(C(=O)N[C@@H](Cc3ccccc3)C(=O)Nc3cc(C(=O)O)cc(C(=O)O)c3)c(C(=O)NCC34CC5CC(CC(C5)C3)C4)cc21,–,–,–,–,–
8.95,7.6,Cn1cnc2cc(C(=O)N[C@@H](Cc3ccccc3)C(=O)Nc3cc(C(=O)O)cc(C(=O)O)c3)c(C(=O)NCC34CC5CC(CC(C5)C3)C4)cc21,–,–,–,Active,–
9.9,8.96,O=C(O)c1cc(NC(=O)[C@H](Cc2ccccc2)NC(=O)c2cc3cc[nH]c3cc2C(=O)NCC23CC4CC(CC(C4)C2)C3)cc(C(=O)O)c1,–,–,–,–,–
8.57,8.36,Cn1ccc2cc(C(=O)NCC34CC5CC(CC(C5)C3)C4)c(C(=O)N[C@@H](Cc3ccccc3)C(=O)Nc3cc(C(=O)O)cc(C(=O)O)c3)cc21,–,7.94,–,Active,–
6.86,7.52,CCCCn1ccc2cc(C(=O)NCC34CC5CC(CC(C5)C3)C4)c(C(=O)N[C@@H](Cc3ccccc3)C(=O)Nc3cc(C(=O)O)cc(C(=O)O)c3)cc21,–,–,–,Active,–
9.8,8.42,Cn1ccc2cc(C(=O)N[C@@H](Cc3ccccc3)C(=O)Nc3cc(C(=O)O)cc(C(=O)O)c3)c(C(=O)NCC34CC5CC(CC(C5)C3)C4)cc21 (stereo in doubt; 3) [listing 2 of 2 here],–,–,–,Active,–

# Continued, molecule first:
Compound,pKB [3],pKB [4],pKB (Mus musculus [1]),pA50 (Mus musculus [2]),Acid secretion (Mus musculus [5]),Acid secretion (Mus musculus [6]),Kb (Mus musculus [1]; read-out: pA2 (converted))
Cn1ccc2cc(C(=O)N[C@@H](Cc3ccccc3)C(=O)Nc3cc(C(=O)O)cc(C(=O)O)c3)c(C(=O)NCC34CC5CC(CC(C5)C3)C4)cc21 (stereo in doubt; 4) [listing 1 of 2 here],–,–,7.02,8.69,–,–,–
Cn1ccc2cc(C(=O)N[C@@H](Cc3ccccc3)C(=O)Nc3cc(C(=O)O)cc(C(=O)O)c3)c(C(=O)NCC34CC5CC(CC(C5)C3)C4)cc21 (stereo in doubt; 3) [listing 1 of 2 here],–,–,7.04,8.4,–,–,–
O=C(O)c1cc(NC(=O)[C@H](Cc2ccccc2)NC(=O)c2cc3[nH]ccc3cc2C(=O)NCC23CC4CC(CC(C4)C2)C3)cc(C(=O)O)c1,9.26,7.87,–,–,inactive,–,–
CCCCn1ccc2cc(C(=O)N[C@@H](Cc3ccccc3)C(=O)Nc3cc(C(=O)O)cc(C(=O)O)c3)c(C(=O)NCC34CC5CC(CC(C5)C3)C4)cc21,7.35,8.44,–,–,–,Active,–
CSCC[C@H](NC(=O)[C@H](Cc1c[nH]c2ccccc12)NC(=O)CCNC(=O)OC(C)(C)C)C(=O)N[C@@H](CC(=O)O)C(=O)N[C@@H](Cc1ccccc1)C(N)=O [PENTAGASTRIN],–,–,–,7.73,–,–,9.77 nM
Cn1ccc2cc(C(=O)N[C@@H](Cc3ccccc3)C(=O)Nc3cc(C(=O)O)cc(C(=O)O)c3)c(C(=O)NCC34CC5CC(CC(C5)C3)C4)cc21 (stereo in doubt; 4) [listing 2 of 2 here],8.99,9.43,–,–,–,Active,–
